Experimental data as given in ChEMBL document CHEMBL3872252, “New bithiazolyl hydrazones: Novel synthesis, characterization and antitubercular evaluation” (Bioorg Med Chem Lett, 2017).
≈ marks a conversion by molar mass, not a printed value.

How the values were obtained:
[1] = test system: Escherichia coli; assay: Growth inhibition of Escherichia coli at 10 ug/ml; type: functional; details: read-out: GI
[2] = test system: Pseudomonas aeruginosa; assay: Growth inhibition of Pseudomonas aeruginosa at 3 ug/ml; type: functional; details: read-out: GI
Summary of the method: (§1)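 Screened against Gram-negative E. coli and P. aeruginosa and Gram-positive S. aureus and B. subtilis. Compound was tested at 3 µg/ml, and the read-out is percent growth inhibition.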

[3] = Antitubercular activity against Mycobacterium tuberculosis H37Ra ATCC 25177 active stage infected in human THP1 cells measured on day 8 by nitrate reductase assay; type: functional, THP-1; details: ATCC 25177, 192 h
[4] = Selectivity index, ratio of GI50 for human HCT116 cells to MIC90 for Mycobacterium bovis BCG ATCC 35743 active stage; type: toxicity, cell-based, HCT-116; details: read-out: Selectivity Index
Summary of the method: (§2)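 Cytotoxicity was measured on human MCF-7, HCT116 and THP-1 cells by MTT assay, with paclitaxel as reference. GI50 is the concentration inhibiting 50% of cell growth. The selectivity index is GI50 for the given cell line divided by MIC90 for the given mycobacterial strain and stage.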

[5] = Selectivity index, ratio of GI50 for human MCF7 cells to MIC90 for Mycobacterium bovis BCG ATCC 35743 active stage; type: toxicity, cell-based; details: read-out: Selectivity Index; summary of the method: as §2
[6] = Selectivity index, ratio of GI50 for human THP1 cells to MIC90 for Mycobacterium tuberculosis H37Ra ATCC 25177 active stage; type: toxicity, cell-based, THP-1; details: read-out: Selectivity Index; summary of the method: as §2
[7] = Antitubercular activity against Mycobacterium tuberculosis H37Ra ATCC 25177 dormant stage measured on day 12 by XTT reduction menadione based two-fold dilution assay; type: functional; details: ATCC 25177, 288 h
Summary of the method: (§3)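 M. tuberculosis H37Ra ATCC 25177 was exposed to 0.7–100 μg/mL in two-fold steps (0.7, 1.5, 3.1 … 100). Active stage was read after 8 days and dormant stage after 12 days of incubation. Inhibition was read by XTT reduction menadione assay (XRMA), absorbance 470 nm. MIC90 is the concentration giving ≥90% inhibition (µg/mL).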

[8] = Selectivity index, ratio of GI50 for human HCT116 cells to MIC90 for Mycobacterium tuberculosis H37Ra ATCC 25177 active stage; type: toxicity, cell-based, HCT-116; details: read-out: Selectivity Index; summary of the method: as §2
[9] = test system: Escherichia coli; assay: Growth inhibition of Escherichia coli at 3 ug/ml; type: functional; details: read-out: GI; summary of the method: as §1
[10] = test system: Bacillus subtilis; assay: Growth inhibition of Bacillus subtilis at 3 ug/ml; type: functional; details: read-out: GI; summary of the method: as §1
[11] = Cytotoxicity against human MCF7 cells by MTT assay; type: toxicity, cell-based; details: for GI50: MCF7 cells; for GI90: mcf7
[12] = Selectivity index, ratio of GI50 for human THP1 cells to MIC90 for Mycobacterium bovis BCG ATCC 35743 dormant stage; type: toxicity, cell-based, THP-1; details: read-out: Selectivity Index
Summary of the method: (§4)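 Cytotoxicity was measured on human MCF-7, HCT116 and THP-1 cells by MTT assay, with paclitaxel as reference. The selectivity index is GI50 for the given cell line divided by MIC90 for the given mycobacterial strain and stage.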

[13] = Antitubercular activity against Mycobacterium tuberculosis H37Ra ATCC 25177 active stage measured on day 8 by XTT reduction menadione based two-fold dilution assay; type: functional; details: ATCC 25177, 192 h; summary of the method: as §3
[14] = Selectivity index, ratio of GI50 for human HCT116 cells to MIC90 for Mycobacterium tuberculosis H37Ra ATCC 25177 dormant stage; type: toxicity, cell-based, HCT-116; details: read-out: Selectivity Index; summary of the method: as §4
[15] = test system: Staphylococcus aureus; assay: Growth inhibition of Staphylococcus aureus at 10 ug/ml; type: functional; details: read-out: GI
[16] = test system: Staphylococcus aureus; assay: Growth inhibition of Staphylococcus aureus at 30 ug/ml; type: functional; details: read-out: GI
[17] = Selectivity index, ratio of GI50 for human THP1 cells to MIC90 for Mycobacterium bovis BCG ATCC 35743 active stage; type: toxicity, cell-based, THP-1; details: read-out: Selectivity Index; summary of the method: as §2
[18] = Selectivity index, ratio of GI50 for human MCF7 cells to MIC90 for Mycobacterium tuberculosis H37Ra ATCC 25177 dormant stage; type: toxicity, cell-based; details: read-out: Selectivity Index; summary of the method: as §4
[19] = test system: Pseudomonas aeruginosa; assay: Growth inhibition of Pseudomonas aeruginosa at 10 ug/ml; type: functional; details: read-out: GI
[20] = test system: Pseudomonas aeruginosa; assay: Growth inhibition of Pseudomonas aeruginosa at 30 ug/ml; type: functional; details: read-out: GI
[21] = Selectivity index, ratio of GI50 for human MCF7 cells to MIC90 for Mycobacterium bovis BCG ATCC 35743 dormant stage; type: toxicity, cell-based; details: read-out: Selectivity Index; summary of the method: as §4
[22] = test system: Escherichia coli; assay: Growth inhibition of Escherichia coli at 30 ug/ml; type: functional; details: read-out: GI
[23] = test system: Bacillus subtilis; assay: Growth inhibition of Bacillus subtilis at 30 ug/ml; type: functional; details: read-out: GI
[24] = test system: Bacillus subtilis; assay: Growth inhibition of Bacillus subtilis at 10 ug/ml; type: functional; details: read-out: GI
[25] = Selectivity index, ratio of GI50 for human MCF7 cells to MIC90 for Mycobacterium tuberculosis H37Ra ATCC 25177 active stage; type: toxicity, cell-based; details: read-out: Selectivity Index; summary of the method: as §2
[26] = Antitubercular activity against Mycobacterium tuberculosis H37Ra ATCC 25177 dormant stage infected in human THP1 cells measured on day 12 by nitrate reductase assay; type: functional, THP-1; details: ATCC 25177, 288 h
[27] = Antitubercular activity against Mycobacterium bovis BCG ATCC 35743 active stage measured on day 8 by nitrate reductase based two-fold dilution assay; type: functional, Mycobacterium bovis BCG str. ATCC 35743; details: Mycobacterium tuberculosis variant bovis BCG, ATCC 35743, 192 h
[28] = Cytotoxicity against human HCT116 cells by MTT assay; type: toxicity, cell-based, HCT-116; details: for GI50: HCT116 cells; for GI90: hct-116
[29] = Selectivity index, ratio of GI50 for human THP1 cells to MIC90 for Mycobacterium tuberculosis H37Ra ATCC 25177 dormant stage; type: toxicity, cell-based, THP-1; details: read-out: Selectivity Index; summary of the method: as §4
[30] = Cytotoxicity against human THP1 cells by MTT assay; type: toxicity, cell-based, THP-1; details: for GI50: THP1 cells; for GI90: thp-1
[31] = test system: Staphylococcus aureus; assay: Growth inhibition of Staphylococcus aureus at 3 ug/ml; type: functional; details: read-out: GI; summary of the method: as §1
[32] = Selectivity index, ratio of GI50 for human HCT116 cells to MIC90 for Mycobacterium bovis BCG ATCC 35743 dormant stage; type: toxicity, cell-based, HCT-116; details: read-out: Selectivity Index; summary of the method: as §4
[33] = Antitubercular activity against Mycobacterium bovis BCG ATCC 35743 dormant stage measured on day 12 by nitrate reductase based two-fold dilution assay; type: functional, Mycobacterium bovis BCG str. ATCC 35743; details: Mycobacterium tuberculosis variant bovis BCG, ATCC 35743, 288 h

Structure (SMILES) | inhibition of growth at 10 µg/mL [1] [%] | inhibition of growth at 3 µg/mL [2] [%] | MIC90 [3] [µg/mL] | selectivity ratio [4] | selectivity ratio [5] | selectivity ratio [6] | IC50 [7] [µg/mL] | MIC90 [7] [µg/mL] | selectivity ratio [8] | inhibition of growth at 3 µg/mL [9] [%] | inhibition of growth at 3 µg/mL [10] [%] | GI50 [11] [µg/mL] | GI90 [11] [µg/mL] | selectivity ratio [12] | IC50 [13] [µg/mL] | MIC90 [13] [µg/mL] | selectivity ratio [14] | inhibition of growth at 10 µg/mL [15] [%] | inhibition of growth at 30 µg/mL [16] [%] | selectivity ratio [17] | other results
C/C(=N\Nc1nc(-c2ccc(F)cc2)cs1)c1sc(C)nc1C | 77.3 | 62 | 57 (≈ 165 µM) | 11 | 11 | 4 | 2.04 (≈ 5.89 µM) | 53.8 (≈ 155 µM) | 4 | 64 | 58.6 | > 100 | > 100 | 10 | 2.67 (≈ 7.71 µM) | 25.3 (≈ 72.9 µM) | 2 | 75.9 | 83.5 | 11 | selectivity ratio [18]: 2; inhibition of growth at 10 µg/mL [19]: 76.8%; inhibition of growth at 30 µg/mL [20]: 81.7%; selectivity ratio [21]: 10; inhibition of growth at 30 µg/mL [22]: 84.3%; inhibition of growth at 30 µg/mL [23]: 82.2%; inhibition of growth at 10 µg/mL [24]: 74.1%; selectivity ratio [25]: 4; MIC90 [26]: 44.3 µg/mL (≈ 128 µM); IC50 [27]: 6 µg/mL (≈ 17.3 µM); MIC90 [27]: 9.29 µg/mL (≈ 26.8 µM); GI50 [28]: > 100 µg/mL; GI90 [28]: > 100 µg/mL; selectivity ratio [29]: 2; GI50 [30]: > 100 µg/mL; GI90 [30]: > 100 µg/mL; inhibition of growth at 3 µg/mL [31]: 61.6%; selectivity ratio [32]: 10; IC50 [33]: 6.04 µg/mL (≈ 17.4 µM); MIC90 [33]: 10.4 µg/mL (≈ 30.1 µM)
COc1ccc(-c2csc(N/N=C(\C)c3sc(C)nc3C)n2)cc1 | 74.3 | 73.6 | 48.2 (≈ 135 µM) | 1 | 1 | 1 | 1.24 (≈ 3.46 µM) | 20.5 (≈ 57.2 µM) | 1 | 74.4 | 70.7 | > 100 | > 100 | 12 | 0.88 (≈ 2.45 µM) | 74.1 (≈ 207 µM) | 5 | 72.7 | 67.2 | 1 | selectivity ratio [18]: 5; inhibition of growth at 10 µg/mL [19]: 73.5%; inhibition of growth at 30 µg/mL [20]: 67.8%; selectivity ratio [21]: 12; inhibition of growth at 30 µg/mL [22]: 69.2%; inhibition of growth at 30 µg/mL [23]: 64.7%; inhibition of growth at 10 µg/mL [24]: 70.6%; selectivity ratio [25]: 1; MIC90 [26]: 46.2 µg/mL (≈ 129 µM); IC50 [27]: 7.37 µg/mL (≈ 20.6 µM); MIC90 [27]: 67.3 µg/mL (≈ 188 µM); GI50 [28]: > 100 µg/mL; GI90 [28]: > 100 µg/mL; selectivity ratio [29]: 5; GI50 [30]: > 100 µg/mL; GI90 [30]: > 100 µg/mL; inhibition of growth at 3 µg/mL [31]: 72.8%; selectivity ratio [32]: 12; IC50 [33]: 8.41 µg/mL (≈ 23.5 µM); MIC90 [33]: 24 µg/mL (≈ 67.1 µM)
